According to ChEMBL document CHEMBL4814013, “Scaffold repurposing of fendiline: Identification of potent KRAS plasma membrane localization inhibitors” (Eur J Med Chem, 2021):
The source made the active and inactive calls. The calls are words filed in the database; no cut-off is given here.

What was measured:
[1] = Inhibition of ASM in dog MDCK cells co-expressing recombinant full length mGFP-tagged KRAS G12V mutant and mCherry-CAAX assessed as reduction in plasma membrane localization of KRAS mutant incubated for 48 hrs by confocal microscopic analysis; format: cell membranes, Canis lupus familiaris
Procedure, shortened: (§1)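 MDCK cells stably co-expressing mGFP-KRAS G12V or mGFP-LactC2 with mCherry-CAAX (HRAS 179–189 C181S/C184S) grown on coverslips in DMEM/10% FBS. Treated 48 h with 0.1% DMSO or graded drug, fixed in 4% paraformaldehyde, then quantitative confocal imaging. Mislocalization scored as the Manders fraction of mCherry-CAAX co-localizing with the GFP probe. IC50 and Emax from three independent experiments.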

Caenorhabditis elegans = assay: In vivo inhibition of KRAS signaling in Caenorhabditis elegans lin-1 L1 harboring let60 […] mutant assessed as reduction in multi-vulva phenotype measured after 4 to 5 days culturing in buffer containing Escherichia coli OP50 by DIC/Nomarski microscopic analysis; format: functional, organism-based; conditions: dose 0.1-30 µM, time 4-5 day
Procedure, shortened: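 let-60 (n1046) or lin-1 L1 larvae cultured in M9 buffer with E. coli OP50 plus DMSO vehicle or compound at 0.1, 0.3, 1, 3, 10 or 30 µM. After 4–5 days, adults were scored for multi-vulva by DIC/Nomarski microscopy.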

BXPC-3 = assay: Antiproliferative activity against human BXPC-3 cells expressing wild type KRAS assessed as reduction in cell growth incubated for 72 hrs by CyQuant proliferation assay; format: functional, cell-based; conditions: BXPC-3, 72 h
Procedure, shortened: (§2)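 Cells seeded in 96-well plates; after 24 h fresh growth medium with 0.1% DMSO vehicle or drug added (highest dose 30 µM for cancer lines), grown 72 h at 37 °C, 5% CO2. Live cell number measured by CyQUANT fluorescence. IC50 from three independent experiments. MEFs were isogenic lines carrying oncogenic BRAF or KRAS.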

HEC-1B cell line = assay: Antiproliferative activity against human HEC-1B cells expressing mutant KRAS assessed as reduction in cell growth incubated for 72 hrs by CyQuant proliferation assay; format: functional, cell-based; procedure, shortened: as §2
SK-CO-1 = assay: Antiproliferative activity against human SK-CO-1 cells expressing mutant KRAS assessed as reduction in cell growth incubated for 72 hrs by CyQuant proliferation assay; format: functional, cell-based; conditions: SK-CO-1, 72 h; procedure, shortened: as §2
MEF [2] = assay: Antiproliferative activity against mouse MEF cells expressing KRAS G12D mutant assessed as reduction in cell growth incubated for 72 hrs by CyQuant proliferation assay; format: functional, cell-based; procedure, shortened: as §2
MEF [3] = assay: Antiproliferative activity against mouse MEF cells expressing KRAS G12V mutant assessed as reduction in cell growth incubated for 72 hrs by CyQuant proliferation assay; format: functional, cell-based; procedure, shortened: as §2
[4] = Antiproliferative activity against human MPANC96 cells expressing KRAS mutant assessed as reduction in cell growth incubated for 72 hrs by CyQuant proliferation assay; format: functional, cell-based; conditions: MPANC96, 72 h; procedure, shortened: as §2
Ishikawa = assay: Antiproliferative activity against human Ishikawa cells expressing wild type KRAS assessed as reduction in cell growth incubated for 72 hrs by CyQuant proliferation assay; format: functional, cell-based; procedure, shortened: as §2
NCI-H1975 = assay: Antiproliferative activity against human NCI-H1975 cells expressing wild type KRAS assessed as reduction in cell growth incubated for 72 hrs by CyQuant proliferation assay; format: functional, cell-based; conditions: NCI-H1975, 72 h; procedure, shortened: as §2
MDCK [5] = assay: Reduction in expression of human GFP-tagged ASM transfected in dog MDCK cells at 5 uM incubated for 48 hrs by western blot analysis; format: functional, cell-based; conditions: Canis lupus familiaris
Procedure, shortened: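 SMPD1-GFP-expressing MDCK cells treated 48 h with 5 µM compound, washed in cold PBS and lysed in Tris pH 7.5 buffer with NaF, EGTA, DTT, vanadate, 1% NP40 and protease inhibitors. 20 µg of protein resolved by SDS-PAGE and immunoblotted. Signals detected by enhanced chemiluminescence and quantified by densitometry.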

[6] = Antiproliferative activity against human MOH cells expressing KRAS mutant assessed as reduction in cell growth incubated for 72 hrs by CyQuant proliferation assay; format: functional, cell-based; procedure, shortened: as §2
MIA PaCa-2 [7] = assay: Antiproliferative activity against human MIA PaCa-2 cells expressing KRAS mutant assessed as reduction in cell growth incubated for 72 hrs by CyQuant proliferation assay; format: functional, cell-based; conditions: MIA PaCa-2, 72 h; procedure, shortened: as §2
MDCK [8] = assay: Inhibition of ASM in dog MDCK cells co-expressing recombinant full length mGFP-tagged KRAS G12V mutant and mCherry-CAAX assessed as reduction in plasma membrane localization of KRAS mutant incubated for 48 hrs by confocal microscopic analysis relative to control; format: cell membranes; conditions: Canis lupus familiaris; procedure, shortened: as §1
MDCK [9] = assay: Inhibition of ASM in dog MDCK cells co-expressing recombinant full length GFP-tagged LactC2 and mCherry-CAAX assessed as reduction in plasma membrane localization of LactC2 incubated for 48 hrs by confocal microscopic analysis; format: cell membranes; conditions: Canis lupus familiaris; procedure, shortened: as §1
NCI-H522 = assay: Antiproliferative activity against human NCI-H522 cells expressing wild type KRAS assessed as reduction in cell growth incubated for 72 hrs by CyQuant proliferation assay; format: functional, cell-based; conditions: NCI-H522, 72 h; procedure, shortened: as §2
ESS-1 = assay: Antiproliferative activity against human ESS-1 cells expressing wild type KRAS assessed as reduction in cell growth upto 30 uM incubated for 72 hrs by CyQuant proliferation assay; format: functional, cell-based; conditions: dose microM <=30, time 72.0 hrs; procedure, shortened: as §2
NCI-H1299 = assay: Antiproliferative activity against human NCI-H1299 cells expressing wild type KRAS assessed as reduction in cell growth incubated for 72 hrs by CyQuant proliferation assay; format: functional, cell-based; conditions: NCI-H1299, 72 h; procedure, shortened: as §2
KLE = assay: Antiproliferative activity against human KLE cells expressing wild type KRAS assessed as reduction in cell growth upto 30 uM incubated for 72 hrs by CyQuant proliferation assay; format: functional, cell-based; conditions: dose microM <=30, time 72.0 hrs; procedure, shortened: as §2
MEF [10] = assay: Cytotoxicity against mouse MEF cells expressing BRAF V600E mutant and wild type KRAS assessed as reduction in cell growth incubated for 72 hrs by CyQuant proliferation assay; format: functional, cell-based; procedure, shortened: as §2
MDCK [11] = assay: Inhibition of ASM in dog MDCK cells co-expressing recombinant full length mGFP-tagged KRAS G12V mutant and mCherry-CAAX assessed as reduction in plasma membrane localization of KRAS mutant at 1 uM incubated for 48 hrs followed by incubation with recombinant ASM in continued presence of compound for 60 mins by confocal microscopic analysis; format: cell membranes; conditions: Canis lupus familiaris, time 49.0 hrs
Procedure, shortened: (§3)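 MDCK cells stably co-expressing mGFP-KRAS G12V and mCherry-CAAX seeded on glass coverslips and grown 48 h with or without compound. Medium then replaced with fresh medium containing 2 units/mL recombinant ASM, drug continued, for 60 min. Cells mounted in mowiol and imaged by confocal microscopy. Mislocalization scored by Manders coefficient.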

MDCK [12] = assay: Cytotoxicity against dog MDCK cells at 30 uM; format: functional, cell-based; conditions: Canis lupus familiaris
Caco-2 = assay: Antiproliferative activity against human Caco-2 cells expressing wild type KRAS assessed as reduction in cell growth incubated for 72 hrs by CyQuant proliferation assay; format: functional, cell-based; conditions: Caco-2, 72 h; procedure, shortened: as §2
[13] = biological target: T1, Sphingomyelin phosphodiesterase (Homo sapiens) (UniProt P17405); assay: Inhibition of human GFP-tagged ASM expressed in dog MDCK cells using sphingomyelin as substrate at 5 uM incubated for 48 hrs by Amplex Red dye based fluorescence analysis; format: cell-based
T1 sequence (whole entry): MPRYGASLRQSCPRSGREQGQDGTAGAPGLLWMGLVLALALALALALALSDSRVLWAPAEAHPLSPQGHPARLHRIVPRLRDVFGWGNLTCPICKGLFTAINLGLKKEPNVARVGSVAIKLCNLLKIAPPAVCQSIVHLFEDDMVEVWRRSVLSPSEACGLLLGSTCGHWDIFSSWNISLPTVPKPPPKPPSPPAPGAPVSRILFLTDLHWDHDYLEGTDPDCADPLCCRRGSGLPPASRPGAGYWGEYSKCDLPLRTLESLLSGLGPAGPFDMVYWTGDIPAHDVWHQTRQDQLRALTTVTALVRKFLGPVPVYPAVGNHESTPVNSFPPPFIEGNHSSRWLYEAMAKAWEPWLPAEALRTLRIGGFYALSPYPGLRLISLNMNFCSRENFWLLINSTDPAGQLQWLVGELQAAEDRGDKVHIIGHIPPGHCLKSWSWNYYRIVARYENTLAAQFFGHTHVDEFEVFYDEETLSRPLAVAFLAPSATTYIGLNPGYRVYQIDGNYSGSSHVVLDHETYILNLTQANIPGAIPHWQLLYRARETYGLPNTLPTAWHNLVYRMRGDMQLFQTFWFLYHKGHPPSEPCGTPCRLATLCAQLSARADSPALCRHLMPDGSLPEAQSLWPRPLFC
Procedure, shortened: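 MDCK cells stably expressing human SMPD1-GFP treated 48 h at 5 µM. Whole-cell lysate, made without DTT, mixed with 50 mM sodium acetate pH 5.0 plus sphingomyelin and held 1 h at 37 °C. pH then raised to 7.4 with Amplex Red mix (100 µM Amplex Red, 2 U/mL HRP, 0.2 U/mL choline oxidase, 8 U/mL alkaline phosphatase, 100 mM Tris pH 8.0), 60 min at 37 °C. Fluorescence read at Ex 540/Em 590 nm. Controls: 0.1 U/mL SMase (positive), buffer alone (negative).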

Mus musculus [14] = assay: In vivo inhibition of Ca2+ channel in nu/nu mouse xenografted with human MIA PaCa-2 cells harboring KRAS mutation assessed as blood vessel dialation in tumor at 1 to 5 mg/kg, ip administered once daily for 5 days with 2 days break by immunostaining; format: functional, organism-based; conditions: dose 1-5 mg/kg, time 5.0 day
Mus musculus [15] = assay: In vivo inhibition of KRAS signaling in nu/nu mouse xenografted with human MIA PaCa-2 cells harboring KRAS mutation assessed as decrease in ERK phosphorylation in tumor at 1 to 5 mg/kg, ip administered once daily for 5 days with 2 days break by immunohistochemistry; format: functional, organism-based; conditions: dose 1-5 mg/kg, time 5.0 day
Procedure, shortened: (§4)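 Paraffin tumor sections of 4–5 µm were deparaffinized and given heat antigen retrieval in 10 mM sodium citrate. Endogenous peroxidase was quenched and sections blocked in 2.5% normal goat serum. Primary antibody (pERK or cleaved caspase 3) applied overnight at 4 °C, biotinylated secondary 1:250 for 45 min at rt, then ABC reagent 30 min and DAB development. Rabbit IgG served as control.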

MIA PaCa-2 [16] = assay: Antitumor activity human MIA PaCa-2 cells harboring KRAS mutation xenografted in nu/nu mouse assessed as induction of apoptosis by measuring increase in cleaved caspase 3 level in tumor at 1 to 5 mg/kg, ip administered once daily for 5 days with 2 days break by immunohistochemistry; format: functional, organism-based; conditions: dose 1-5 mg/kg, time 5.0 day; procedure, shortened: as §4
MDCK [17] = assay: Inhibition of ASM in dog MDCK cells co-expressing recombinant full length mGFP-tagged KRAS G12V mutant and mCherry-CAAX assessed as reduction in plasma membrane localization of KRAS mutant at 10 uM incubated for 48 hrs followed by incubation with recombinant ASM in continued presence of compound for 60 mins by confocal microscopic analysis; format: cell membranes; conditions: Canis lupus familiaris, time 49.0 hrs; procedure, shortened: as §3
Mus musculus [18] = assay: In vivo inhibition of ASM in nu/nu mouse xenografted with human MIA PaCa-2 cells harboring KRAS mutation assessed as increase in SM accumulation in tumor at 12.5 mg/kg, ip administered once daily for 5 days with 2 days break by GFP-lysenin staining based confocal laser microscopy; format: functional, organism-based; conditions: time 5.0 day
Procedure, shortened: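 Sections of MiaPaCa-2 xenograft tumors from i.p.-treated nu/nu mice (12.5 mg/kg) stained with GFP-tagged lysenin to detect sphingomyelin.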

HEC-1-A = assay: Antiproliferative activity against human HEC-1-A cells expressing mutant KRAS assessed as reduction in cell growth incubated for 72 hrs by CyQuant proliferation assay; format: functional, cell-based; procedure, shortened: as §2

Structure (SMILES) | inhibition (Caenorhabditis elegans) | IC50 (BXPC-3) [µM] | IC50 (HEC-1B cell line) [µM] | IC50 (MEF [2]) [µM] | IC50 (MEF [3]) [µM] | IC50 [4] [µM] | IC50 (Ishikawa) [µM] | IC50 (NCI-H1975) [µM] | inhibition (MDCK [5]) | IC50 [6] [µM] | IC50 (MIA PaCa-2 [7]) [µM] | IC50 (NCI-H522) [µM] | IC50 (NCI-H1299) [µM] | IC50 (MEF [10]) [µM] | IC50 (Caco-2) [µM] | inhibition [13] | also measured
COc1ccc([C@@H](C)N(CC=C(c2ccccc2)c2ccccc2)CCN2CCN(C)CC2)cc1 | Dose-Dependent Effect | 5.7 | 3.3 | 3.7 | 2.7 | 4.2 | > 30 | > 30 | Active | 3.7 | 3 | 28.2 | 8.2 | 7.5 | 5.1 | Active | IC50 [1]: 100 nM; IC50 (SK-CO-1): 3.3 µM; Emax (MDCK [8]): 0.75; inhibition (MDCK [9]): Active; Activity (ESS-1): inactive; Activity (KLE): inactive; inhibition (MDCK [11]): inactive; Activity (MDCK [12]): Active
CC(NCCC(c1ccccc1)c1ccccc1)c1ccccc1 (stereo unspecified) [FENDILINE] | Dose-Dependent Effect | 28.6 | 9.8 | 13.1 | 8.1 | 10.8 | > 30 | > 30 | inactive | 11.1 | 9.2 | 29.6 | 24.3 | 17.8 | 14.5 | Active | inhibition (Mus musculus [14]): Active; inhibition (Mus musculus [15]): inactive; Activity (MIA PaCa-2 [16]): inactive; inhibition (MDCK [17]): inactive; inhibition (Mus musculus [18]): Active; IC50 (HEC-1-A): 9.48 µM
